Reference: ChEMBL document CHEMBL4814060, “Design, synthesis and biological evaluation of novel pleuromutilin derivatives as potent anti-MRSA agents targeting the 50S ribosome” (Bioorg Med Chem, 2021)
In brackets after ≈: the same amount, converted by molar mass.

Assays:
Staphylococcus aureus [1] = assay: Antibacterial activity against methicillin-resistant Staphylococcus aureus ATCC 43300 assessed as inhibition of visible growth incubated for 24 hrs by CLSI protocol based broth microdilution method; type: functional
Staphylococcus aureus [2] = assay: Antibacterial activity against Staphylococcus aureus ATCC 29213 assessed as inhibition of visible growth incubated for 24 hrs by CLSI protocol based broth microdilution method; type: functional
Staphylococcus aureus [3] = assay: Antibacterial activity against Staphylococcus aureus 144 assessed as inhibition of visible growth incubated for 24 hrs by CLSI protocol based broth microdilution method; type: functional
Staphylococcus aureus [4] = assay: Antibacterial activity against Staphylococcus aureus AD3 assessed as inhibition of visible growth incubated for 24 hrs by CLSI protocol based broth microdilution method; type: functional
[5] = biological target: T1, Bacterial 70S ribosome (Bacteria) (UniProt P0A7V0+P60723+P0AG67+P0A7R5+P0A7R9+P0A7S3+P0A7S9+P0AG59+P0ADZ4+P0A7T3+P0AG63+P0A7T7+P0A7U3+P0A7U7+P68679+P0A7V3+P0A7V8+P0A7W1+P02358+P02359+P0A7W7+P0A7X3+P0A7J3+P0A7J7+P0AA10+P0ADY3+P02413+P0ADY7+P0AG44+P0C018+P0A7K6+P0A7L0+P0A7L3+P0AG48+P61175+P0ADZ0+P60624+P68919+P0A7L8+P0A7M2+P0A7M6+P60422+P0AG51+P0A7N1+P0A7M9+P0A7N4+P0A7N9+P0A7P5+P0A7Q1+Q2EEQ2+P0A7Q6+P60438+P62399+P0AG55+P0A7K2); assay: Binding affinity to Staphylococcus aureus ATCC 43300 50S ribosome assessed as dissociation rate constant by SPR analysis; type: subcellular
In short: (§1)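 The 50S subunit was purified from ATCC 43300 by sucrose cushion, a 7–30% sucrose gradient and PEG precipitation. Compounds at 100 µM in DMSO were photo-crosslinked onto the chip and printed four times each. Ribosome at 200–3200 nM in PBST (pH 7.4, 0.1% Tween 20) was run at 4 °C: association 600 s, then dissociation 360 s, both at 0.5 µL/s. Surface was regenerated with glycine-HCl pH 2.0.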

Staphylococcus aureus [6] = assay: In vivo antibacterial activity against methicillin-resistant Staphylococcus aureus ATCC 43300 infected in ICR/Swiss mouse model of neutropenic thigh infection assessed as reduction in bacterial growth at 20 mg/kg, iv administered 2 hrs after infection and tissue collected after 24 hrs and measured after 24 hrs […]; type: functional
In short: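 Female ICR/Swiss mice, 6 weeks old, were made neutropenic with ip cyclophosphamide (150 mg/kg at day −4, 100 mg/kg at day −1). Each thigh received about 10^7 CFU/mL MRSA in 0.1 mL. At 2 h, mice got a single iv dose of 20 mg/kg or saline, with 3 mice (6 thighs) per group. At 24 h, thighs were homogenized in iced saline, diluted and plated on MH agar, and CFU counted after 24 h at 37 °C.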

Staphylococcus aureus [7] = assay: Antibacterial activity against methicillin-resistant Staphylococcus aureus ATCC 43300 assessed as reduction in bacterial growth at 4 times of MIC measured at 3 hrs by time kill assay; type: functional
In short: (§2)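 MRSA was grown in MH broth at 37 °C for 4.5 h and diluted to 1×10^6 CFU/mL. Compound was added at 1, 2, 4, 8, 16 or 32 × MIC; growth control had 0.9% saline only. Cultures were shaken at 37 °C and sampled at 0, 3, 6, 9 and 24 h. Samples were serially diluted in saline and plated on MH agar, with CFU counted after 24 h at 37 °C. Run in triplicate.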

Staphylococcus aureus [8] = assay: Bactericidal activity against methicillin-resistant Staphylococcus aureus ATCC 43300 assessed as reduction in bacterial growth at 1 to 32 times of MIC measured upto 24 hrs by time kill assay; type: functional, organism-based; details: time hrs <=24, TDE = time-dependent effect; in short: as §2
[9] = biological target: T1, Bacterial 70S ribosome (Bacteria); assay: Binding affinity to Staphylococcus aureus ATCC 43300 50S ribosome assessed as association constant by SPR analysis; type: subcellular; in short: as §1

SMILES	MIC (Staphylococcus aureus [1])	MIC (Staphylococcus aureus [2])	MIC (Staphylococcus aureus [3])	MIC (Staphylococcus aureus [4])	Kdiss [5]	Activity (Staphylococcus aureus [6])	log10CFU/ml (Staphylococcus aureus [7])	Activity (Staphylococcus aureus [8])	Activity (Staphylococcus aureus [7])	Ka [9]
C=C[C@]1(C)C[C@@H](OC(=O)CSc2nc(N)n(C(=O)c3ccc(F)cc3)n2)[C@]2(C)[C@H](C)CC[C@]3(CCC(=O)[C@H]32)[C@@H](C)[C@@H]1O	0.5 µg/mL (≈ 0.835 µM)	1 µg/mL (≈ 1.67 µM)	1 µg/mL (≈ 1.67 µM)	1 µg/mL (≈ 1.67 µM)	–	–	–	–	–	–
C=C[C@]1(C)C[C@@H](OC(=O)CSc2nc(N)n(C(=O)c3ccccc3Cl)n2)[C@]2(C)[C@H](C)CC[C@]3(CCC(=O)[C@H]32)[C@@H](C)[C@@H]1O	0.5 µg/mL (≈ 0.813 µM)	0.5 µg/mL (≈ 0.813 µM)	1 µg/mL (≈ 1.63 µM)	0.5 µg/mL (≈ 0.813 µM)	–	–	–	–	–	–
C=C[C@]1(C)C[C@@H](OC(=O)CSc2nc(N)n(C(=O)c3ccccc3)n2)[C@]2(C)[C@H](C)CC[C@]3(CCC(=O)[C@H]32)[C@@H](C)[C@@H]1O	0.25 µg/mL (≈ 0.43 µM)	1 µg/mL (≈ 1.72 µM)	2 µg/mL (≈ 3.44 µM)	1 µg/mL (≈ 1.72 µM)	2.7 10^-4M	–	–	–	–	–
C=C[C@]1(C)C[C@@H](OC(=O)CSc2nc(N)n(C(=O)c3ccccc3C(F)(F)F)n2)[C@]2(C)[C@H](C)CC[C@]3(CCC(=O)[C@H]32)[C@@H](C)[C@@H]1O	2 µg/mL (≈ 3.08 µM)	4 µg/mL (≈ 6.17 µM)	4 µg/mL (≈ 6.17 µM)	4 µg/mL (≈ 6.17 µM)	–	–	–	–	–	–
C=C[C@]1(C)C[C@@H](OC(=O)CSc2nc(N)n(C(=O)c3c(F)c(F)c(F)c(F)c3F)n2)[C@]2(C)[C@H](C)CC[C@]3(CCC(=O)[C@H]32)[C@@H](C)[C@@H]1O	1 µg/mL (≈ 1.49 µM)	2 µg/mL (≈ 2.98 µM)	2 µg/mL (≈ 2.98 µM)	1 µg/mL (≈ 1.49 µM)	–	–	–	–	–	–
C=C[C@]1(C)C[C@@H](OC(=O)CSc2nc(N)n(C(=O)c3cc(Cl)cc(Cl)c3)n2)[C@]2(C)[C@H](C)CC[C@]3(CCC(=O)[C@H]32)[C@@H](C)[C@@H]1O	1 µg/mL (≈ 1.54 µM)	1 µg/mL (≈ 1.54 µM)	1 µg/mL (≈ 1.54 µM)	0.5 µg/mL (≈ 0.77 µM)	–	–	–	–	–	–
C=C[C@]1(C)C[C@@H](OC(=O)CSc2nc(N)n(C(=O)c3ccc(C(F)(F)F)cc3)n2)[C@]2(C)[C@H](C)CC[C@]3(CCC(=O)[C@H]32)[C@@H](C)[C@@H]1O	1 µg/mL (≈ 1.54 µM)	1 µg/mL (≈ 1.54 µM)	1 µg/mL (≈ 1.54 µM)	1 µg/mL (≈ 1.54 µM)	–	–	–	–	–	–
C=C[C@]1(C)C[C@@H](OC(=O)CSc2nc(N)n[nH]2)[C@]2(C)[C@H](C)CC[C@]3(CCC(=O)[C@H]32)[C@@H](C)[C@@H]1O	1 µg/mL (≈ 2.1 µM)	1 µg/mL (≈ 2.1 µM)	2 µg/mL (≈ 4.2 µM)	1 µg/mL (≈ 2.1 µM)	–	–	–	–	–	–
C=C[C@]1(C)C[C@@H](OC(=O)CSc2nc(N)n(C(=O)c3cccc(OC)c3)n2)[C@]2(C)[C@H](C)CC[C@]3(CCC(=O)[C@H]32)[C@@H](C)[C@@H]1O	0.25 µg/mL (≈ 0.409 µM)	0.5 µg/mL (≈ 0.819 µM)	0.5 µg/mL (≈ 0.819 µM)	0.5 µg/mL (≈ 0.819 µM)	–	–	–	–	–	–
C=C[C@]1(C)C[C@@H](OC(=O)CSCCN(CC)CC)[C@]2(C)[C@H](C)CC[C@]3(CCC(=O)[C@H]32)[C@@H](C)[C@@H]1O [TIAMULIN]	0.5 µg/mL (≈ 1.01 µM)	1 µg/mL (≈ 2.03 µM)	1 µg/mL (≈ 2.03 µM)	1 µg/mL (≈ 2.03 µM)	–	0.91 log10CFU/g	–	–	–	–
C=C[C@]1(C)C[C@@H](OC(=O)CSc2nc(N)n(C(=O)c3cccc(Cl)c3)n2)[C@]2(C)[C@H](C)CC[C@]3(CCC(=O)[C@H]32)[C@@H](C)[C@@H]1O	0.25 µg/mL (≈ 0.406 µM)	0.25 µg/mL (≈ 0.406 µM)	0.5 µg/mL (≈ 0.813 µM)	0.25 µg/mL (≈ 0.406 µM)	4.94 10^-7M	–	-1.23	Tde	–	–
C=C[C@]1(C)C[C@@H](OC(=O)CSc2nc(N)n(C(=O)c3ccccc3OC)n2)[C@]2(C)[C@H](C)CC[C@]3(CCC(=O)[C@H]32)[C@@H](C)[C@@H]1O	1 µg/mL (≈ 1.64 µM)	1 µg/mL (≈ 1.64 µM)	1 µg/mL (≈ 1.64 µM)	1 µg/mL (≈ 1.64 µM)	–	–	–	–	–	–
C=C[C@]1(C)C[C@@H](OC(=O)CSc2nc(N)n(C(=O)c3cccc(C)c3)n2)[C@]2(C)[C@H](C)CC[C@]3(CCC(=O)[C@H]32)[C@@H](C)[C@@H]1O	0.25 µg/mL (≈ 0.42 µM)	0.5 µg/mL (≈ 0.841 µM)	0.5 µg/mL (≈ 0.841 µM)	0.5 µg/mL (≈ 0.841 µM)	8.79 10^-6M	–	–	–	–	–
C=C[C@]1(C)C[C@@H](OC(=O)CSc2nc(N)n(C(=O)c3ccc(F)cc3Cl)n2)[C@]2(C)[C@H](C)CC[C@]3(CCC(=O)[C@H]32)[C@@H](C)[C@@H]1O	1 µg/mL (≈ 1.58 µM)	1 µg/mL (≈ 1.58 µM)	1 µg/mL (≈ 1.58 µM)	0.5 µg/mL (≈ 0.79 µM)	–	–	–	–	–	–
C=C[C@]1(C)C[C@@H](OC(=O)CSc2nc(N)n(C(=O)c3ccc(Cl)cc3)n2)[C@]2(C)[C@H](C)CC[C@]3(CCC(=O)[C@H]32)[C@@H](C)[C@@H]1O	0.5 µg/mL (≈ 0.813 µM)	1 µg/mL (≈ 1.63 µM)	1 µg/mL (≈ 1.63 µM)	1 µg/mL (≈ 1.63 µM)	–	–	–	–	–	–
C=C[C@]1(C)C[C@@H](OC(=O)CSc2nc(N)n(C(=O)c3cccc(F)c3)n2)[C@]2(C)[C@H](C)CC[C@]3(CCC(=O)[C@H]32)[C@@H](C)[C@@H]1O	0.25 µg/mL (≈ 0.418 µM)	0.5 µg/mL (≈ 0.835 µM)	1 µg/mL (≈ 1.67 µM)	0.5 µg/mL (≈ 0.835 µM)	2.21 10^-5M	–	–	Tde	-1.26 log10CFU/ml	5.4 10^2/Ms
C=C[C@]1(C)C[C@@H](OC(=O)CSc2nc(N)n(C(=O)c3ccc(OC)cc3)n2)[C@]2(C)[C@H](C)CC[C@]3(CCC(=O)[C@H]32)[C@@H](C)[C@@H]1O	0.25 µg/mL (≈ 0.409 µM)	0.25 µg/mL (≈ 0.409 µM)	0.5 µg/mL (≈ 0.819 µM)	0.25 µg/mL (≈ 0.409 µM)	2.22 10^-7M	–	–	Tde	-2.42 log10CFU/ml	–
C=C[C@]1(C)C[C@@H](OC(=O)CSc2nc(N)n(C(=O)c3ccc(OC(F)(F)F)cc3)n2)[C@]2(C)[C@H](C)CC[C@]3(CCC(=O)[C@H]32)[C@@H](C)[C@@H]1O	1 µg/mL (≈ 1.5 µM)	2 µg/mL (≈ 3.01 µM)	2 µg/mL (≈ 3.01 µM)	1 µg/mL (≈ 1.5 µM)	–	–	–	–	–	–
C=C[C@]1(C)C[C@@H](OC(=O)CSc2nc(N)n(C(=O)c3ccccc3F)n2)[C@]2(C)[C@H](C)CC[C@]3(CCC(=O)[C@H]32)[C@@H](C)[C@@H]1O	1 µg/mL (≈ 1.67 µM)	2 µg/mL (≈ 3.34 µM)	4 µg/mL (≈ 6.68 µM)	2 µg/mL (≈ 3.34 µM)	–	–	–	–	–	–
C=C[C@]1(C)C[C@@H](OC(=O)CSc2nc(N)n(C(=O)c3ccccc3C)n2)[C@]2(C)[C@H](C)CC[C@]3(CCC(=O)[C@H]32)[C@@H](C)[C@@H]1O	0.5 µg/mL (≈ 0.841 µM)	1 µg/mL (≈ 1.68 µM)	1 µg/mL (≈ 1.68 µM)	1 µg/mL (≈ 1.68 µM)	–	–	–	–	–	–
C=C[C@]1(C)C[C@@H](OC(=O)CSc2nc(N)n(C(=O)c3c(F)cccc3Cl)n2)[C@]2(C)[C@H](C)CC[C@]3(CCC(=O)[C@H]32)[C@@H](C)[C@@H]1O	1 µg/mL (≈ 1.58 µM)	2 µg/mL (≈ 3.16 µM)	2 µg/mL (≈ 3.16 µM)	2 µg/mL (≈ 3.16 µM)	–	–	–	–	–	–
